Screening data as filed in PubChem BioAssay.
DAT uptake mod: changed human dopamine transporter uptake under cocaine IC80 | Q01959 | LLC-PK1 hDAT cells, [14C]-dopamine uptake with cocaine IC80; actives deviate in either direction | AID 449768 | actives 1.3% (n = 110,000) | B-score at 10 µM;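 active = Z score or B-score, a plate-position-corrected score, falls beyond the plate's 99.7% confidence bounds, in either direction; inactive = both scores lie inside the 99.7% bounds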
Target sequence (Q01959 whole entry, looked up): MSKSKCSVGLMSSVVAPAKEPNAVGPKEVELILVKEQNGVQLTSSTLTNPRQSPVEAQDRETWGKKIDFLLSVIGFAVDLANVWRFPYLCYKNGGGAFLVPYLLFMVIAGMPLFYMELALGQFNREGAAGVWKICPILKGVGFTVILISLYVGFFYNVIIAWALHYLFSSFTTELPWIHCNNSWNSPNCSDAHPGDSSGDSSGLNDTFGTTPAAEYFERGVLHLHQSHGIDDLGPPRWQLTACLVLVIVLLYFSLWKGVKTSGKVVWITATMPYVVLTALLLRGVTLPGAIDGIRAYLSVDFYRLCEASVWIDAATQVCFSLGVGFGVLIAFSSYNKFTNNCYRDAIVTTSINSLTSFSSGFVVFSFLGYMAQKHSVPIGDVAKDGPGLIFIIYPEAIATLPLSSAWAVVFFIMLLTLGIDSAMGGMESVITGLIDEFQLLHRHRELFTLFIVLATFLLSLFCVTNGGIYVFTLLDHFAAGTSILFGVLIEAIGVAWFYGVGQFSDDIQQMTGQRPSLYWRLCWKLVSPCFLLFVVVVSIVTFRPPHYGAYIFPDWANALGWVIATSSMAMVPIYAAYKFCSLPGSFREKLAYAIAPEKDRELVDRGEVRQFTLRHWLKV
RAM inhibit: inhibitors of the yeast RAM network; S. cerevisiae dse1pr::URA3 reporter, 5-FOA growth OD615, 2 d; analog-sensitive cbk1-as2 kinase mutant strain; inhibition, % at 50 µM; actives 1.8% (n = 190,000);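 active = inhibition above a set limit, 3 SD over mean compound inhibition, cut at about 8.4% in these data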;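 note: inhibition rescues growth on 5-FOA so higher OD means more RAM inhibition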
WT yeast gro inh: growth inhibition of WT yeast, mitochondrial fusion screen. mitochondrial fusion phenotypic screen, WT strain. inhibition, % at 10 µM. actives 2.1% (n = 190,000); in the data active = inhibition above about 58%; tested in S. cerevisiae
Yeast life ext: yeast lifespan extension. S. cerevisiae growth with nicotinamide, OD615; deaD strain in restrictive glucose medium. inhibition of the nicotinamide effect, % at 10 µM. actives 0.68% (n = 130,000). AID 775;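 active = inhibition above a set limit, placed 3 SD over the median of all compounds, cut at about 26% in these data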
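assay system = DeaD-strain S. cerevisiae | measured by = absorbance at 615 nm | probe or stimulus = nicotinamide 1.5 mM | buffer or medium = CSMM-D glucose medium, restrictive | times = 48 h at 30 °C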
Yeast growth inh: yeast BB579 growth reduction in restrictive medium; S. cerevisiae BB579 growth, OD615, 48 h; inhibition, % at 10 µM; actives 0.51% (n = 140,000);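 active = inhibition above a set limit, 3 SD over the mean compound inhibition, cut at about 44% in these data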
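Test system: Saccharomyces cerevisiae DeaD strain BB579, replicative lifespan model yeast | Buffer or medium: Restrictive CSMM-D medium | Doses: One dose, 10 µM compound with 0.25% DMSO | Incubation: 48 h exposure, 30 °C | Detection: Culture absorbance at 615 nm | Control set: Amphotericin B at 10 µg/mL as positive control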
Measles CPE: protection of cells from measles virus; Measles virus-infected cells, CPE protection, absorbance; protection (pct of control), % at 4 µM; actives 1.5% (n = 140,000); AID 841; in the data active = protection mostly above about 24%, no sharp cut-off; inactive = mostly below about 26%
Hits are given with their value; . = inactive; / = not tested or not shown. Most compounds without a hit are left out; they make up all but 6.1% or so of the library.

SMILES	DAT uptake mod	RAM inhibit	WT yeast gro inh	Yeast life ext	Yeast growth inh	Measles CPE
CC(=O)/C(C#N)=C1\NC(=O)C(Cc2ccccc2)S1 (stereo unspecified)	.	.	.	.	.	91
Cc1ccc2c(c1)NC(=O)C(N1CCOCC1)(C(F)(F)F)O2 (stereo unspecified)	.	.	.	.	.	.
OCCN1CCN(Cc2cc(Cl)c3cccnc3c2O)CC1	.	.	.	.	.	.
CSc1ccccc1NC(=O)CN(c1cc(C)cc(C)c1)S(C)(=O)=O	.	.	.	.	.	.
CCSc1nnc(NC(=O)COc2cccc3ccccc23)s1	.	9.7	.	.	.	.
COc1cccc(/C=C/C(=O)c2c(O)cc(C)oc2=O)c1O	.	.	.	47.2	.	.
O=C(Nc1ccc([N+](=O)[O-])cc1)Nc1nc(-c2ccc(Cl)s2)cs1	/	.	87	.	.	.
COc1ccccc1N1CCN(/N=C\c2sccc2C)CC1	/	.	.	/	/	/
COc1ccc(-c2onc(C)c2-c2cscn2)c(O)c1	/	.	.	/	/	/
O=C(Nc1ccc(C#Cc2ccccc2)cc1)C1CC1	.	.	.	.	.	58
O=C(O)c1ccc(COc2ccc3ccccc3c2/C=C2/NC(=O)N(c3ccccc3)C2=O)cc1	.	.	.	.	.	.
O=C1c2cccc3c(O)ccc(c23)C(=O)N1Cc1ccco1	/	.	.	/	/	/
Cc1ccc(C2OC(=O)c3ccccc32)cc1 (stereo unspecified)	/	.	.	.	.	.
COc1cc(OC)c2c(-c3ccccc3)cc(=O)oc2c1C(CC(=O)N1CCCC1)c1ccc2c(c1)OCO2 (stereo unspecified)	2.1	/	/	/	/	/
CCCn1c(=O)[nH]c(=O)c2c1nc(-c1cccs1)n2CCOC	/	.	.	/	/	/
CC1=CC(C)(C)N(S(=O)(=O)c2ccc(F)cc2)c2ccc(C)cc21	.	.	81.0	.	.	.
CCCCN(C)C(=O)CCC(=O)Nc1ccc2nc(N3CCOCC3)cc(C)c2c1	.	.	.	.	.	.
Cc1ccc2cc(CCNC(=O)c3ccco3)c(=O)[nH]c2c1	.	.	.	/	.	.
CCSc1nnc(NC(=O)c2ccccn2)s1	.	.	.	.	97	.
CCC(/C=N/NC(=O)CCCCC(=O)N/N=C/C(CC)CC)CC	/	.	.	.	.	.
CCOc1cc(C(c2c(C)[nH][nH]c2=O)c2c(C)[nH][nH]c2=O)ccc1OC(=O)c1cccc([N+](=O)[O-])c1	.	.	.	.	.	37
Cc1cc[n+](-c2ccccc2)c2ccccc12	/	.	.	/	/	/
O=C1CC(c2ccccc2)CC(O)=C1C=NCCN1CCN(C(=O)Nc2ccccc2)CC1 (stereo unspecified)	.	.	.	92	.	.
Cc1ccc(-c2[nH]ncc2/C=C(\C#N)C(=O)NC2CCCCC2)cc1	.	.	.	.	.	70.1
CC(=O)Nc1ccc(Cl)cc1C(=O)O	.	.	.	.	.	.
SMILES	DAT uptake mod	RAM inhibit	WT yeast gro inh	Yeast life ext	Yeast growth inh	Measles CPE
C/C(=N\N=C1\NC(=O)C(Cc2ccccc2)S1)c1ccccc1 (stereo unspecified)	/	.	.	/	/	/
COc1cc(-c2nnc(SCC(=O)c3ccc(C)cc3)o2)cc(OC)c1OC	.	.	.	.	.	.
O=[N+]([O-])c1ccc(C[n+]2cccc3ccc4cccnc4c32)cc1	/	.	59	/	/	/
Cc1ccc(-n2cc(CN(C)Cc3nccn3C)c(-c3ccc(F)cc3)n2)cc1	/	.	76.4	/	/	/
COc1cccc(C2C(C(=O)c3cccs3)=C(O)C(=O)N2c2cc(C)on2)c1 (stereo unspecified)	.	.	.	.	.	37.1
O=[N+]([O-])c1ccc(-c2cnc(SC(c3ccccc3)c3ccccc3)[nH]2)cc1	/	9.5	.	.	.	.
Cn1cnnc1Sc1ccc(/C=C/C(=O)c2ccc(O)cc2)cc1[N+](=O)[O-]	/	8.4	.	/	/	/
O=S(=O)(NC(=NCCc1ccc(Cl)cc1)c1ccccc1Cl)c1cccs1	/	.	.	/	/	/
O=C(O)CC(NC(=O)c1sc2ccccc2c1Cl)c1ccc(OC2CCCC2)cc1 (stereo unspecified)	/	9.6	.	/	/	/
COC(=O)c1ccc(C(=O)Nc2cc(Cl)ccc2Cl)cc1NC(=O)c1ccc(N(C)C)cc1	.	.	.	.	.	.
CCn1nc(C(=O)NNC(=O)COc2ccccc2C)c2ccccc2c1=O	/	.	.	.	.	.
Fc1cccc(Cl)c1CNCc1ccccc1Cl	.	.	.	.	.	.
Cc1cc(C)n(C(=O)CNC(=O)C(c2ccccc2)c2ccccc2)n1	.	8.8	.	/	.	.
